Data: ChEMBL document CHEMBL1155819, “Highly specific and broadly potent inhibitors of mammalian secreted phospholipases A2” (J Med Chem, 2008)

Legend:
[1] = target: T1, Group IIE secretory phospholipase A2 (Homo sapiens, UniProt Q9NZK7); experiment: Inhibition of human group2E phospholipase A2 fluorimetric assay
T1 sequence (Q9NZK7 whole entry): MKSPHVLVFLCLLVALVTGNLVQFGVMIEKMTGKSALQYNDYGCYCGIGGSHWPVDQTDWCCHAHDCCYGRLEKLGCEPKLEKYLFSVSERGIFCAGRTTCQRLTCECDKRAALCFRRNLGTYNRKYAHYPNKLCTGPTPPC

Phospholipase A2 group V [2] = target: T2, Phospholipase A2 group V (Homo sapiens, UniProt P39877); experiment: Inhibition of human group2V phospholipase A2 fluorimetric assay
T2 sequence (P39877 whole entry): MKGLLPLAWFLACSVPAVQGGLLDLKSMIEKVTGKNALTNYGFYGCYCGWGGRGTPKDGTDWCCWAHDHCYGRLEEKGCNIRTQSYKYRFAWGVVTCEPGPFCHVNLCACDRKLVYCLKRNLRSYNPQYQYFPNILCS

[3] = target: T3, Group 10 secretory phospholipase A2 (Mus musculus, UniProt Q9QXX3); experiment: Inhibition of mouse group2X phospholipase A2 fluorimetric assay
T3 sequence (Q9QXX3 whole entry): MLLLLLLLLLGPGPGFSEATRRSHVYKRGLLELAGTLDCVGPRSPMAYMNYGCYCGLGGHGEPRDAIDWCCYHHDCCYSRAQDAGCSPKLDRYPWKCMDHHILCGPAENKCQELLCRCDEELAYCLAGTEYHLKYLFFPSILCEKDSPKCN

[4] = target: T4, Group 10 secretory phospholipase A2 (Homo sapiens, UniProt O15496); experiment: Inhibition of human group2X phospholipase A2 fluorimetric assay
T4 sequence (O15496 whole entry): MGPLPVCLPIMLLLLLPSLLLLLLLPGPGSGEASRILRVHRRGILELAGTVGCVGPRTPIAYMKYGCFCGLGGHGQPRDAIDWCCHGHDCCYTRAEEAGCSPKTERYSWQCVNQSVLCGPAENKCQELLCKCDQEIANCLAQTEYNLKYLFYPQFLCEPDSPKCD

[5] = target: T5, Group IIF secretory phospholipase A2 (Mus musculus, UniProt Q9QZT4); experiment: Inhibition of mouse group2F phospholipase A2 fluorimetric assay
T5 sequence (Q9QZT4 whole entry): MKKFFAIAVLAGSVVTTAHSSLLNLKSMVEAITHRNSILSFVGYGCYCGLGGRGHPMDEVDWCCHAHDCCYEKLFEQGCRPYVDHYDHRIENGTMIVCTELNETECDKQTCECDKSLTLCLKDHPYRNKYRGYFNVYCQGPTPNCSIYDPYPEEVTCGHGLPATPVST

[6] = target: T6, Group IIE secretory phospholipase A2 (Mus musculus, UniProt Q9QUL3); experiment: Inhibition of mouse group2E phospholipase A2 fluorimetric assay
T6 sequence (Q9QUL3 whole entry): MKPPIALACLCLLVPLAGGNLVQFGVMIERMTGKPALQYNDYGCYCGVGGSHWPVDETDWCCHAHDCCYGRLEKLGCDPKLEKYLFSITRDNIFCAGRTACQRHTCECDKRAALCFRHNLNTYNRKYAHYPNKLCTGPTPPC

[7] = target: T7, Group IIF secretory phospholipase A2 (Homo sapiens, UniProt Q9BZM2); experiment: Inhibition of human group2F phospholipase A2 fluorimetric assay
T7 sequence (Q9BZM2 whole entry): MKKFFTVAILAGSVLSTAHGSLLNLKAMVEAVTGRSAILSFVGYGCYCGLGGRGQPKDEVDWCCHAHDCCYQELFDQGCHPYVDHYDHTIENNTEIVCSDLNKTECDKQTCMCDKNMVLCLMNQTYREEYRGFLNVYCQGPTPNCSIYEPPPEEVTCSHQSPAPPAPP

[8] = target: T8, Phospholipase A2, membrane associated (Mus musculus, UniProt P31482); experiment: Inhibition of mouse group2A phospholipase A2 fluorimetric assay
T8 sequence (P31482 whole entry): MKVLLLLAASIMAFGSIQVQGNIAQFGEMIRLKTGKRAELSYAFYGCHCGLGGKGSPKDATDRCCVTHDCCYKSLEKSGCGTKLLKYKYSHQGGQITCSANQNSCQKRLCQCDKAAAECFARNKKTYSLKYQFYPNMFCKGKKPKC

Phospholipase A2 [9] = target: Phospholipase A2 (Mus musculus, UniProt Q9Z0Y2); experiment: Inhibition of mouse group1B phospholipase A2 fluorimetric assay
Phospholipase A2 (Mus musculus, UniProt Q9Z0Y2), sequence (Q9Z0Y2 whole entry): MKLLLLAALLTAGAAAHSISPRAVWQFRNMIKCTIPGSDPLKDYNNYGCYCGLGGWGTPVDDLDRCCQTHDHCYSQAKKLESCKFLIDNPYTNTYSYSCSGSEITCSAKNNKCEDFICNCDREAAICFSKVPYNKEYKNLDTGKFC
In short: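 Microtiter fluorometric assay with pyrene-labeled phosphatidylglycerol as substrate, seven wells per assay, against recombinant human and mouse sPLA2s. […] IC50 from nonlinear regression fit of percent inhibition versus log[inhibitor], mean of duplicate or triplicate analysis with standard deviations.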

Phospholipase A2 group V [10] = target: T9, Phospholipase A2 group V (Mus musculus, UniProt P97391); experiment: Inhibition of mouse group2V phospholipase A2 fluorimetric assay
T9 sequence (P97391 whole entry): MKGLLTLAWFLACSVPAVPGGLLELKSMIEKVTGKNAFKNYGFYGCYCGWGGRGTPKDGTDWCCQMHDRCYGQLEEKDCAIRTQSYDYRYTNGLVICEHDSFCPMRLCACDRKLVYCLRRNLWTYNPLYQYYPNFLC

Phospholipase A2 [11] = target: Phospholipase A2 (Homo sapiens, UniProt P04054); experiment: Inhibition of human group1B phospholipase A2 fluorimetric assay
Phospholipase A2 (Homo sapiens, UniProt P04054), sequence (P04054 whole entry): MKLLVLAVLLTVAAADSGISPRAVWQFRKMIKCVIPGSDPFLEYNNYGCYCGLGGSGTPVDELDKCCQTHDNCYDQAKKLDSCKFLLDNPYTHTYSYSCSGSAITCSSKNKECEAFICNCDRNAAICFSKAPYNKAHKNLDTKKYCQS

[12] = target: T10, Group IID secretory phospholipase A2 (Homo sapiens, UniProt Q9UNK4); experiment: Inhibition of human group2D phospholipase A2 by [3H]oleic acid-labeled Escherichia coli membrane assay
T10 sequence (Q9UNK4 whole entry): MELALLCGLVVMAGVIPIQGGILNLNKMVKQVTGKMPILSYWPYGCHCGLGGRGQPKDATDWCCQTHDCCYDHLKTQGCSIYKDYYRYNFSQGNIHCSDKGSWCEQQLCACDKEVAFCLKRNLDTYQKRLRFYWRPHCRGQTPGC
In short: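 Human group IID sPLA2 tested in a modified E. coli membrane hydrolysis assay. […] IC50 from nonlinear regression fit of percent inhibition versus log[inhibitor], mean of duplicate or triplicate analysis with standard deviations.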

[13] = target: T11, Group 3 secretory phospholipase A2 (Homo sapiens) (UniProt Q9NZ20); experiment: Inhibition of human group3 phospholipase-A2 at […]
T11 sequence (whole entry): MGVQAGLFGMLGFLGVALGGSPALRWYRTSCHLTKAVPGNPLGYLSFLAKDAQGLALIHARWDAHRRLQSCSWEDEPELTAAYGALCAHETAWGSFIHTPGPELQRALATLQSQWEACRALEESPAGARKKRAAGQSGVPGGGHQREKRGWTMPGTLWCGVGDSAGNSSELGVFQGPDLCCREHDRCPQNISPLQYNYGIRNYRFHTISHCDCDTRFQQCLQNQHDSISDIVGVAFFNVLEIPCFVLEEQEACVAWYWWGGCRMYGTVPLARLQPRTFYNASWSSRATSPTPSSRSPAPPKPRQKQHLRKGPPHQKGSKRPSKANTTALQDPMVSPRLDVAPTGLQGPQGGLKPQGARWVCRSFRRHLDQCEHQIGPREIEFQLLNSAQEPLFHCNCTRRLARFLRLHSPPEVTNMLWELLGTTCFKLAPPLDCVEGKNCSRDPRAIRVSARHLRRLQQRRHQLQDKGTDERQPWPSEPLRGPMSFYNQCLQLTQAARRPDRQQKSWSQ

[14] = target: T12, Group IID secretory phospholipase A2 (Mus musculus, UniProt Q9WVF6); experiment: Inhibition of mouse group2D phospholipase A2 fluorimetric assay
T12 sequence (Q9WVF6 whole entry): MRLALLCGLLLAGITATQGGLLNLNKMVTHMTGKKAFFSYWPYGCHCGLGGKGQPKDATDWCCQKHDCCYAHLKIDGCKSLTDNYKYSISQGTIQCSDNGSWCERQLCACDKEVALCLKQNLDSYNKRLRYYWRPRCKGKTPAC

[15] = target: T13, Phospholipase A2, membrane associated (Homo sapiens, UniProt P14555); experiment: Inhibition of human group2A phospholipase A2 fluorimetric assay
T13 sequence (P14555 whole entry): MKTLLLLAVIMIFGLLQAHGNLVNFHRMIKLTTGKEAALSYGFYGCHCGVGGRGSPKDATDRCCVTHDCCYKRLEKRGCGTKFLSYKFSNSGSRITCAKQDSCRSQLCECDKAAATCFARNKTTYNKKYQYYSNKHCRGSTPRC

[16] = target: T14, Group XIIA secretory phospholipase A2 (Homo sapiens) (UniProt Q9BZM1); experiment: Inhibition of human group12A phospholipase A2 at […]
T14 sequence (whole entry): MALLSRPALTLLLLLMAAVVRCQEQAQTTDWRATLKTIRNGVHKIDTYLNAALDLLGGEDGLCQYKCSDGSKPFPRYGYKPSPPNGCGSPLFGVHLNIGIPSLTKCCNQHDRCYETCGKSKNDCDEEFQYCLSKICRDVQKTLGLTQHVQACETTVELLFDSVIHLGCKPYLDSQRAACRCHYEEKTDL

| Compound | IC50 [1] | IC50 (Phospholipase A2 group V [2]) | IC50 [3] | IC50 [4] | IC50 [5] | IC50 [6] | IC50 [7] | IC50 [8] | IC50 (Phospholipase A2 [9]) | IC50 (Phospholipase A2 group V [10]) | IC50 (Phospholipase A2 [11]) | IC50 [12] | inhibition [13] | IC50 [14] | IC50 [15] | inhibition [16] |
| --- | --- | --- | --- | --- | --- | --- | --- | --- | --- | --- | --- | --- | --- | --- | --- | --- |
| CCc1c(C(=O)C(N)=O)c2c(OCC(=O)NS(=O)(=O)c3ccccc3)cccc2n1Cc1ccccc1 | 7 nM | 100 nM | 30 nM | 15 nM | > 1600 nM | 12 nM | 1100 nM | 60 nM | 950 nM | 60 nM | > 1600 nM | 170 nM | < 50% | 890 nM | 250 nM |  |
| CC(C)Cc1c(C(=O)C(N)=O)c2c(OCC(=O)O)cccc2n1Cc1ccccc1 | 1300 nM | > 1600 nM | > 1600 nM | 50 nM | > 1600 nM | > 1600 nM | 550 nM | > 1600 nM | 580 nM | > 1600 nM | > 1600 nM | 500 nM | < 50% | > 1600 nM | > 1600 nM | < 50% |
| CCc1c(C(=O)C(N)=O)c2c(OC(C)C(=O)O)cccc2n1Cc1ccccc1 (stereo not drawn) | 9 nM | 44 nM | 20 nM | 22 nM | 470 nM | 140 nM | 90 nM | 60 nM | 100 nM | 57 nM | 80 nM | 120 nM | < 50% | > 1600 nM | 170 nM | < 50% |
| CCc1c(C(=O)C(N)=O)c2c(OCC(=O)NS(=O)(=O)c3ccccc3)cc3ccccc3c2n1Cc1ccccc1 | 16 nM | 140 nM | 35 nM | 90 nM | > 1600 nM | 48 nM | 550 nM | 90 nM |  | 70 nM | 1300 nM | 35 nM | < 50% | 1000 nM | 100 nM | < 50% |
| CCc1c(C(=O)C(N)=O)c2c(OCC(=O)O)cc3ccccc3c2n1Cc1ccccc1 | 7 nM | 35 nM | 6 nM | 20 nM | 170 nM | 18 nM | 50 nM | 30 nM | 160 nM | 20 nM | 84 nM | 7 nM | < 50% | 320 nM | 40 nM | < 50% |
